From ChEMBL document CHEMBL1137710, “Synthesis and in vitro antitumor activity of new quinoxaline derivatives” (2009)

What was measured:
Format in all cases: functional
MCF7 = assay: Anticancer activity against human MCF7 cells assessed as cell growth at 100 uM after 48 hrs by sulforhodamine B assay; settings: MCF7, 48 h, read-out: Activity
SF-268 [1] = assay: Anticancer activity against human SF268 cells assessed as cell growth at 100 uM after 48 hrs by sulforhodamine B assay; settings: SF-268, 48 h, read-out: Activity
K562 = assay: Growth inhibition of human K562 cells after 48 hrs by sulforhodamine B assay; settings: K562, 48 h
Summary of the method: (§1)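 NCI 60-human-tumor-cell-line panel, with compounds tested over a 5-log dose range. Values are taken from dose-response curves as log10 molar concentrations: GI50 is 50% net growth inhibition, TGI is total growth inhibition, and LC50 is 50% net cell death.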

[2] = Growth inhibition of human […] cells after 48 hrs by sulforhodamine B assay; summary of the method: as §1
NCI-H23 = assay: Growth inhibition of human NCI-H23 cells after 48 hrs by sulforhodamine B assay; settings: NCI-H23, 48 h; summary of the method: as §1
NCI-H322M = assay: Growth inhibition of human NCI-H322M cells after 48 hrs by sulforhodamine B assay; summary of the method: as §1
NCI-H522 = assay: Growth inhibition of human NCI-H522 cells after 48 hrs by sulforhodamine B assay; settings: NCI-H522, 48 h; summary of the method: as §1
COLO 205 = assay: Growth inhibition of human COLO205 cells after 48 hrs by sulforhodamine B assay; settings: COLO 205, 48 h; summary of the method: as §1
HCT-116 = assay: Growth inhibition of human HCT116 cells after 48 hrs by sulforhodamine B assay; settings: HCT-116, 48 h; summary of the method: as §1
SW-620 = assay: Growth inhibition of human SW620 cells after 48 hrs by sulforhodamine B assay; settings: SW-620, 48 h
Summary of the method: (§2)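 Run in the NCI 60-human-tumour-cell-line panel, tested over a 5-log dose range. Dose–response curves gave three values per cell line, each as a log10 molar concentration: GI50 (50% inhibition of net cell growth), TGI (total inhibition of net growth) and LC50 (50% net cell death). The mean graph midpoint is the arithmetic mean over all lines, with insensitive lines entered at the highest concentration tested.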

SF-268 [3] = assay: Growth inhibition of human SF268 cells after 48 hrs by sulforhodamine B assay; settings: SF-268, 48 h; summary of the method: as §1
SF-295 = assay: Growth inhibition of human SF295 cells after 48 hrs by sulforhodamine B assay; settings: SF-295, 48 h; summary of the method: as §1
SNB-19 = assay: Growth inhibition of human SNB19 cells after 48 hrs by sulforhodamine B assay; settings: SNB-19, 48 h; summary of the method: as §2
U-251 = assay: Growth inhibition of human U251 cells after 48 hrs by sulforhodamine B assay; settings: U-251, 48 h; summary of the method: as §2
LOX IMVI = assay: Growth inhibition of human LOXIMVI cells after 48 hrs by sulforhodamine B assay; summary of the method: as §1
M14 = assay: Growth inhibition of human M14 cells after 48 hrs by sulforhodamine B assay; settings: M14, 48 h; summary of the method: as §1
SK-MEL-2 = assay: Growth inhibition of human SK-MEL-2 cells after 48 hrs by sulforhodamine B assay; settings: SK-MEL-2, 48 h; summary of the method: as §1
SK-MEL-28 = assay: Growth inhibition of human SK-MEL-28 cells after 48 hrs by sulforhodamine B assay; settings: SK-MEL-28, 48 h; summary of the method: as §1
SK-MEL-5 = assay: Growth inhibition of human SK-MEL-5 cells after 48 hrs by sulforhodamine B assay; settings: SK-MEL-5, 48 h; summary of the method: as §1
UACC-62 = assay: Growth inhibition of human UACC62 cells after 48 hrs by sulforhodamine B assay; settings: UACC-62, 48 h; summary of the method: as §2
OVCAR-3 = assay: Growth inhibition of human OVCAR-3 cells after 48 hrs by sulforhodamine B assay; settings: OVCAR-3, 48 h; summary of the method: as §1
OVCAR-4 = assay: Growth inhibition of human OVCAR4 cells after 48 hrs by sulforhodamine B assay; settings: OVCAR-4, 48 h; summary of the method: as §1
OVCAR-5 = assay: Growth inhibition of human OVCAR5 cells after 48 hrs by sulforhodamine B assay; settings: OVCAR-5, 48 h; summary of the method: as §1
786-0 = assay: Growth inhibition of human 786-0 cells after 48 hrs by sulforhodamine B assay; settings: 786-0, 48 h; summary of the method: as §1
CAKI-1 = assay: Growth inhibition of human Caki1 cells after 48 hrs by sulforhodamine B assay; settings: CAKI-1, 48 h; summary of the method: as §1
RXF 393 = assay: Growth inhibition of human RXF393 cells after 48 hrs by sulforhodamine B assay; settings: RXF 393, 48 h; summary of the method: as §1
NCI/ADR-RES = assay: Growth inhibition of human NCI/ADR-RES cells after 48 hrs by sulforhodamine B assay; summary of the method: as §1
MDA-MB-231 = assay: Growth inhibition of human MDA-MB-231 cells after 48 hrs by sulforhodamine B assay; settings: MDA-MB-231, 48 h; summary of the method: as §1
[4] = Growth inhibition of human Hs 578T cells after 48 hrs by sulforhodamine B assay; summary of the method: as §1
MDA-MB-435 = assay: Growth inhibition of human MDA-MB-435 cells after 48 hrs by sulforhodamine B assay; settings: MDA-MB-435, 48 h; summary of the method: as §1
[5] = read-out: pLC50 (the source's name) (converted)

COc1ccc(Sc2nc3cc(N)cc(N)c3nc2-c2ccccc2)cc1
growth at 100 µM (MCF7): 8% | growth at 100 µM (SF-268 [1]): 7% | GI50 (K562): 9.77 µM | LC50 (K562): > 100 µM | TGI (K562; read-out: pTGI (converted)): > 100 µM | GI50 [2]: 3.98 µM | LC50 [2]: > 100 µM | TGI ([2]; read-out: pTGI (converted)): 85.1 µM | GI50 (NCI-H23): > 100 µM | LC50 (50% net cell kill concentration) (NCI-H23): > 100 µM | TGI (NCI-H23; read-out: pTGI (converted)): > 100 µM | GI50 (NCI-H322M): 35.5 µM | LC50 (NCI-H322M): > 100 µM | TGI (NCI-H322M; read-out: pTGI (converted)): > 100 µM | GI50 (NCI-H522): 3.24 µM | LC50 (NCI-H522): > 100 µM | TGI (NCI-H522; read-out: pTGI (converted)): > 100 µM | GI50 (COLO 205): 19.5 µM | LC50 (50% net cell kill) (COLO 205): > 100 µM | TGI (COLO 205; read-out: pTGI (converted)): > 100 µM | GI50 (HCT-116): 14.8 µM | LC50 (concentration causing 50% net cell death) (HCT-116): > 100 µM | TGI (HCT-116; read-out: pTGI (converted)): > 100 µM | GI50 (SW-620): 26.3 µM | CC50 (SW-620; [5]): > 100 µM | TGI (SW-620; read-out: pTGI (converted)): > 100 µM | GI50 (SF-268 [3]): > 100 µM | LC50 (SF-268 [3]): > 100 µM | TGI (SF-268 [3]; read-out: pTGI (converted)): > 100 µM | GI50 (SF-295): > 100 µM | LC50 (50% net cell kill) (SF-295): > 100 µM | TGI (SF-295; read-out: pTGI (converted)): > 100 µM | GI50 (SNB-19): > 100 µM | LC50 (SNB-19): > 100 µM | TGI (SNB-19; read-out: pTGI (converted)): > 100 µM | GI50 (U-251): > 100 µM | LC50 (50% net cell kill) (U-251): > 100 µM | TGI (U-251; read-out: pTGI (converted)): > 100 µM | GI50 (LOX IMVI): 51.3 µM | LC50 (LOX IMVI): > 100 µM | TGI (LOX IMVI; read-out: pTGI (converted)): > 100 µM | GI50 (M14): > 100 µM | CC50 (M14; [5]): > 100 µM | TGI (M14; read-out: pTGI (converted)): > 100 µM | CC50 (SK-MEL-2; [5]): > 100 µM | TGI (SK-MEL-2; read-out: pTGI (converted)): > 100 µM | GI50 (SK-MEL-28): 24.5 µM | CC50 (SK-MEL-28; [5]): > 100 µM | TGI (SK-MEL-28; read-out: pTGI (converted)): > 100 µM | GI50 (SK-MEL-5): 24 µM | CC50 (SK-MEL-5; [5]): > 100 µM | TGI (SK-MEL-5; read-out: pTGI (converted)): > 100 µM | GI50 (UACC-62): 38 µM | CC50 (UACC-62; [5]): > 100 µM | TGI (UACC-62; read-out: pTGI (converted)): > 100 µM | CC50 (OVCAR-3; [5]): > 100 µM | TGI (OVCAR-3; read-out: pTGI (converted)): > 100 µM | CC50 (OVCAR-4; [5]): > 100 µM | TGI (OVCAR-4; read-out: pTGI (converted)): > 100 µM | GI50 (OVCAR-5): > 100 µM | CC50 (OVCAR-5; [5]): > 100 µM | TGI (OVCAR-5; read-out: pTGI (converted)): > 100 µM | GI50 (786-0): 13.2 µM | CC50 (786-0; [5]): 70.8 µM | TGI (786-0; read-out: pTGI (converted)): 30.2 µM | GI50 (CAKI-1): 13.2 µM | CC50 (CAKI-1; [5]): > 100 µM | TGI (CAKI-1; read-out: pTGI (converted)): 52.5 µM | GI50 (RXF 393): 3.09 µM | CC50 (RXF 393; [5]): > 100 µM | TGI (RXF 393; read-out: pTGI (converted)): 17 µM | GI50 (NCI/ADR-RES): > 100 µM | CC50 (NCI/ADR-RES; [5]): > 100 µM | TGI (NCI/ADR-RES; read-out: pTGI (converted)): > 100 µM | GI50 (MDA-MB-231): > 100 µM | CC50 (MDA-MB-231; [5]): > 100 µM | TGI (MDA-MB-231; read-out: pTGI (converted)): > 100 µM | GI50 [4]: > 100 µM | CC50 [4, 5]: > 100 µM | TGI ([4]; read-out: pTGI (converted)): > 100 µM | GI50 (MDA-MB-435): > 100 µM | CC50 (MDA-MB-435; [5]): > 100 µM | TGI (MDA-MB-435; read-out: pTGI (converted)): > 100 µM
